# Measurements: ChEMBL document CHEMBL5096237, “Orally Bioavailable Prodrugs of ψ-GSH: A Potential Treatment for Alzheimer's Disease” (J Med Chem, 2022)
# Calls of active or inactive are those of the source. The rule behind the calls is not given here.
# Assays:
# [1] = Stability in CD-1 mouse assessed as half life at intestinal phase of gastrointestinal tract at 1 uM measured upto 240 mins by LC-MS/MS analysis; type: ADME; settings: for t1/2: mouse, 4 h, 1 µM
# Method in brief: (§1)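 Compound at 1 μM final was incubated at 37 °C in plasma, brain homogenate, liver homogenate, simulated gastric fluid or simulated intestinal fluid. Aliquots taken at 0, 5, 15, 30, 60, 120 and 240 min were quenched with 3 volumes of acetonitrile containing 1% formic acid and centrifuged. Supernatants were analyzed by HPLC-UV (254 nm, after Fmoc-Cl derivatization) and/or LC-MS/MS to derive t1/2.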
# [2] = Stability in CD-1 mouse plasma assessed as half life at 1 uM measured upto 240 mins by LC-MS/MS analysis; type: ADME, cell-free; settings: for t1/2: mouse, 4 h, 1 µM; for half-life at 1 µM: CD-1, mouse; method in brief: as §1
# [3] = Stability in CD-1 mouse assessed as half life at gastric phase of gastrointestinal tract at 1 uM measured upto 240 mins by LC-MS/MS analysis; type: ADME; settings: for t1/2: mouse, 4 h, 1 µM; method in brief: as §1
# [4] = AUC in CD-1 mouse measured in per mg of brain tissue at 500 mg/kg, ip; type: ADME, organism-based; parameters: dose 500 mg/kg, route ip; settings: in vivo
# Method in brief: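 Male CD-1 mice, eight weeks old, N = 4 per time point. They received oral prodrug at 250 mg/kg, or ψ-GSH at 500 mg/kg i.p. for comparison. Blood and brain were taken at 2, 4 and 6 h. Brain was homogenized 1:5 (w/v) in DPBS. Plasma and homogenate were treated with 100 mM N-ethylmaleimide for 10 min at ambient temperature, deproteinized with 3% sulfosalicylic acid, then quantified by positive-ESI LC-MS/MS MRM, with ψ-GSH read as its NEM adduct.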
# Mus musculus [5] = species on record: Mus musculus; test: Anti-alzheimer activity against A-beta injected mouse assessed as reduction in microglial activation in dentate gyrase region by GFAP staining based analysis; type: functional, organism-based; settings: in the assay text read “Iba1 staining” for “GFAP staining”
# Method in brief: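 C57BL/6 mice were dosed with compound at 250 mg/kg once daily for 12 days; Aβ1–42 oligomers were given i.c.v. on day 4. Half-brains were fixed in 4% PFA for 24 h and sucrose-cryoprotected. 40 μm coronal sections, every 12th (4–6 sections), were immunostained for GFAP (astrocytes) or Iba1 (microglia) by ABC/DAB after antigen retrieval. Stained area fraction in dorsal hippocampus or dentate gyrus was measured stereologically at ×40.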
# Mus musculus [6] = test: Anti-alzheimer activity against oral dosed mouse brain assessed as restoration of reduced GSH level by […]; type: functional, organism-based
# Method in brief: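 Brains from the i.c.v. Aβ1–42 mice were homogenized and deproteinized with metaphosphoric acid. After neutralization, samples were diluted in 50 mM MES (pH 6.0, 1 mM EDTA). GSH was measured by enzymatic recycling with DTNB, reading TNB absorbance at 412 nm.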
# Mus musculus [7] = test: Anti-alzheimer activity against APP/PS1 mouse model assessed as time spent in the target quadrant at 500 mg/kg, po measured after 4 days by Morris water maze test (reference value: 16.39+/-3.39%); type: functional; settings: time 4 day
# Mus musculus [8] = test: Anti-alzheimer activity against APP/PS1 mouse model assessed as escape latency at 500 mg/kg, po measured after 4 days by Morris water maze test (reference value: 6.64+/-1.58 sec); type: functional; settings: time 4 day
# [9] = Stability in CD-1 mouse liver homogenate assessed as half life at 1 uM measured upto 240 mins by LC-MS/MS analysis; type: ADME, tissue-based
# Method in brief: (§2)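 Compound at 1 μM final was incubated at 37 °C in plasma, brain homogenate, liver homogenate, simulated gastric fluid or simulated intestinal fluid. Supernatants were analyzed by HPLC-UV (254 nm, after Fmoc-Cl derivatization) and/or LC-MS/MS to derive t1/2.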
# [10] = Stability in CD-1 mouse brain homogenate assessed as half life at 1 uM measured upto 240 mins by LC-MS/MS analysis; type: ADME, tissue-based; method in brief: as §2
# [11] = Reversal of resistant against ip dosed Abeta1-42 induced cognitive impairment in mouse assessed as reduction in repetitive arm entries (reference value: 3.22+/-0.27); settings: in vivo
# Mus musculus [12] = test: Anti-alzheimer activity against APP/PS1 mouse model assessed as reduction in insoluble Abeta1-42 at 500 mg/kg, po […] by ELISA assay relative to control; type: functional; parameters: scale not given: the % may be the effect or the level left
# Method in brief: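 APP/PS1 mice, 3–4 months old, were gavaged with ψ-GSH 500 mg/kg or saline three times weekly for 12 weeks. Insoluble brain Aβ1–42 was quantified by sandwich ELISA and expressed as % of saline-treated APP/PS1 mice.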
# Mus musculus [13] = test: Anti-alzheimer activity against APP/PS1 mouse model assessed as increase in spatial memory development at 500 mg/kg, po measured after 4 days by Morris water maze test; type: functional, organism-based; settings: time 4.0 day
# Mus musculus [14] = test: Anti-alzheimer activity against oral dosed mouse brain assessed as reduction in AGE level by immunohistochemical analysis; type: functional, organism-based
# [15] = Reversal of resistant against po dosed Abeta1-42 induced cognitive impairment in mouse assessed as reduction in repetitive arm entries (reference value: 3.22+/-0.27); type: organism-based; settings: in vivo
# [16] = Stability in CD-1 mouse plasma at 250 mg/kg, po at 1 uM measured after 6 hrs by LC-MS/MS analysis; type: ADME, organism-based; settings: in vivo
smiles,measurement,setting,value
CCOC(=O)SC[C@H](NC(=O)NC[C@H](N)C(=O)O)C(=O)NCC(=O)O,t1/2,[1],38.5 h
same,t1/2,[2],47.14 h
same,t1/2,[3],27.7 h
N[C@@H](CNC(=O)N[C@@H](CS)C(=O)NCC(=O)O)C(=O)O,AUC,[4],8.06 nmol·h
same,Activity,Mus musculus [5],Active
same,Activity,Mus musculus [6],Active
same,half-life at 1 µM,"[1]; CD-1, mouse, intestinal phase of gastrointestinal tract",1.28 h
same,Activity,Mus musculus [7],21.76%
same,Time,Mus musculus [8],6.9 s
same,half-life at 1 µM,[9],0.02 h
same,half-life at 1 µM,[10],1.51 h
same,repetitive arm entries,[11],0.5
same,Activity,Mus musculus [12],90.8%
same,half-life at 1 µM,[2],0.23 h
same,Activity,Mus musculus [13],Active
same,half-life at 1 µM,"[3]; CD-1, mouse, gastric phase of gastrointestinal tract",28.8 h
Cl.N[C@@H](CNC(=O)N[C@@H](CS)C(=O)NCC(=O)OC1CCCC1)C(=O)OC1CCCC1,Activity,Mus musculus [14],Active
same,repetitive arm entries,[15],1.8
same,t1/2,[1],5.24 h
same,Stability,[16],Stable
same,t1/2,[2],72.2 h
same,t1/2,[3],4.87 h
CC(=O)SC[C@H](NC(=O)NC[C@H](N)C(=O)O)C(=O)NCC(=O)O,t1/2,[1],5.02 h
same,t1/2,[2],5.8 h
same,t1/2,[3],28.88 h
CCOC(=O)SC[C@H](NC(=O)NC[C@H](N)C(=O)OC1CCCC1)C(=O)NCC(=O)OC1CCCC1,t1/2,[2],61.32 h
N[C@@H](CNC(=O)N1C(=O)SC[C@H]1C(=O)NCC(=O)O)C(=O)O,t1/2,[2],25.57 h
N[C@@H](CNC(=O)N1CSC[C@H]1C(=O)NCC(=O)O)C(=O)O,half-life at 1 µM,[9],116 h
same,half-life at 1 µM,[2],30.6 h
